In brackets after ≈: the same amount, converted by molar mass. Activity calls are given as the source filed them. The calls are words filed in the database; no cut-off is given here. Residues, ends and D or L forms follow the SMILES beside them.
Tests used:
[1] = Induction of hemolysis in human RBC at 100 uM incubated for 1 hr relative to control; type: cell-based, Erythrocyte; settings: red blood cells (RBC), read-out: Activity
Summary of the method: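 Human erythrocytes from healthy volunteers, washed three times in PBS, used as a 0.25% suspension in PBS. Peptides serially diluted, top concentration 100 μM per well. Incubated 1 h at 37 °C, then centrifuged, and supernatant absorbance read at 415 nm. PBS was the negative control and 1% Triton X-100 the 100% lysis control. Three replicates.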

Pseudomonas aeruginosa [2] = assay: Antibacterial activity against Pseudomonas aeruginosa PA14 infected in CD-1 IGS mouse model of scarification skin infection assessed as reduction in bacterial counts at 64 uM measured on day 2 post-infection relative to control; type: functional
Summary of the method: (§1)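 Six-week-old female CD-1 IGS mice under isoflurane, back shaved, superficial skin abrasions sparing the dermis. Five minutes later, 5 x 10^7 CFU in 50 μL PBS applied to the wound. Two days later, peptide applied to the same area at 64 µM in 20 µL. Infected skin excised and homogenized for CFU counts two and four days post-infection. Four mice per group, two independent experiments; one-way ANOVA with Dunnett's test.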

Escherichia coli [3] = assay: Antibacterial activity against KPC+ Escherichia coli isolate 001812446 incubated for 18 hrs by spectrophotometry; type: functional; settings: isolate 001812446, 18 h
Summary of the method: (§2)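 Broth microdilution per CLSI in Mueller-Hinton broth. Three colonies grown overnight in MHB at 37 °C, 200 rpm; final inoculum 2-5 x 10^5 CFU/mL. Peptides tested at 2 to 32 μM, chloramphenicol as positive control at the same concentrations. Incubated 18 h at 37 °C, OD600 read. MIC taken as lowest inhibiting concentration; three independent experiments.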

Escherichia coli [4] = assay: Antibacterial activity against Escherichia coli BL21 incubated for 18 hrs by spectrophotometry; type: functional; settings: BL21, 18 h; summary of the method: as §2
Escherichia coli [5] = assay: Antibacterial activity against Escherichia coli ATCC 25922 incubated for 18 hrs by spectrophotometry; type: functional; settings: ATCC 25922, 18 h; summary of the method: as §2
Enterobacter cloacae = assay: Antibacterial activity against Enterobacter cloacae isolate 1383251 incubated for 18 hrs by spectrophotometry; type: functional; settings: isolate 1383251, 18 h; summary of the method: as §2
Pseudomonas aeruginosa [6] = assay: Antibacterial activity against Pseudomonas aeruginosa PA14 infected in CD-1 IGS mouse model of scarification skin infection assessed as reduction in bacterial counts at 64 uM measured on day 2 to 4 post-infection relative to control; type: functional, organism-based; settings: TDE = time-dependent effect; summary of the method: as §1
Pseudomonas aeruginosa [7] = assay: Antibacterial activity against Pseudomonas aeruginosa PA14 infected in CD-1 IGS mouse model of scarification skin infection assessed as reduction in bacterial counts at 64 uM measured on day 4 post-infection relative to control; type: functional; summary of the method: as §1
HT-29 = assay: Cytotoxicity in human HT-29 cells assessed as reduction in cell viability incubated for 2 hrs by MTT assay; type: functional, cell-based; settings: HT-29, 2 h
PC-3 = assay: Cytotoxicity in human PC3 cells assessed as reduction in cell viability incubated for 2 hrs by MTT assay; type: functional, cell-based; settings: PC-3, 2 h
HUVEC = assay: Cytotoxicity in HUVEC assessed as reduction in cell viability incubated for 2 hrs by MTT assay; type: cell-based; settings: Homo sapiens
Summary of the method: (§3)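 Cells grown at 37 °C, 5% CO2, passages 2–10, seeded 5 x 10^3 cells/well, attached 24 h. Media refreshed, then peptides added at final 0.781 to 100 μM. Viability reagent added after 2 h, followed by 4 h further incubation. Supernatant replaced by DMSO, absorbance read at 600 nm. Three independent experiments.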

Pseudomonas aeruginosa [8] = assay: Antibacterial activity against Pseudomonas aeruginosa PA14 incubated for 18 hrs by spectrophotometry; type: functional; settings: PA14, 18 h; summary of the method: as §2
Acinetobacter baumannii = assay: Antibacterial activity against Acinetobacter baumannii isolate 003326263 incubated for 18 hrs by spectrophotometry; type: functional; settings: isolate 003326263, 18 h; summary of the method: as §2
Pseudomonas aeruginosa [9] = assay: Antibacterial activity against Pseudomonas aeruginosa PAO1 incubated for 18 hrs by spectrophotometry; type: functional; settings: PAO1, 18 h; summary of the method: as §2
Klebsiella pneumoniae [10] = assay: Antibacterial activity against Klebsiella pneumoniae ATCC 13883 incubated for 18 hrs by spectrophotometry; type: functional; settings: ATCC 13883, 18 h; summary of the method: as §2
Pseudomonas aeruginosa [11] = assay: Antibiofilm activity against 2 day-old preformed Pseudomonas aeruginosa PAO1 assessed as induction of biofilm eradication at 16 uM incubated for 24 hrs by SYTO-9 dye based by confocal microscopy; type: functional, organism-based
Summary of the method: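 Flow-cell biofilms: chambers inoculated with overnight culture diluted to OD600 ~0.5, grown in BM2 with 0.4% glucose. Established biofilms then given continuous flow of peptide at 16 µM in BM2 for 24 h. Stained with SYTO-9 (live) and propidium iodide (dead), imaged by confocal microscopy with 3D reconstruction. Two independent experiments.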

Staphylococcus aureus [12] = assay: Antibacterial activity against Staphylococcus aureus ATCC 12600 incubated for 18 hrs by spectrophotometry; type: functional; settings: ATCC 12600, 18 h; summary of the method: as §2
Staphylococcus aureus [13] = assay: Antibacterial activity against methicillin-resistant Staphylococcus aureus isolate 713623 incubated for 18 hrs by spectrophotometry; type: functional; settings: isolate 713623, 18 h
Summary of the method: (§4)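 Broth microdilution per CLSI in Mueller-Hinton broth; inocula from three colonies grown overnight at 37 °C, 200 rpm; final 2-5 x 10^5 CFU/mL. Peptides tested at 2 to 32 μM; chloramphenicol at same concentrations as positive control. Plates incubated 37 °C, 18 h; growth read at 600 nm. Three independent experiments.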

Klebsiella pneumoniae [14] = assay: Antibacterial activity against KPC+ Klebsiella pneumoniae isolate 001825971 incubated for 18 hrs by spectrophotometry; type: functional; settings: isolate 001825971, 18 h; summary of the method: as §2
Staphylococcus aureus [15] = assay: Antibacterial activity against Staphylococcus aureus ATCC 25923 incubated for 18 hrs by spectrophotometry; type: functional; settings: ATCC 25923, 18 h; summary of the method: as §4
3T3-L1 = assay: Cytotoxicity in mouse 3T3L1 cells assessed as reduction in cell viability incubated for 2 hrs by MTT assay; type: cell-based; settings: 3T3-L1, 2 h; summary of the method: as §3
MCF7 = assay: Cytotoxicity in human MCF7 cells assessed as reduction in cell viability incubated for 2 hrs by MTT assay; type: functional, cell-based; settings: MCF7, 2 h
Pseudomonas aeruginosa [16] = assay: Antibacterial activity against bioluminescent Pseudomonas aeruginosa H1001 incubated for 4 hrs by luminescence based assay; type: functional; settings: H1001, 4 h
Summary of the method: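 Crude peptides released from cellulose spots, two-fold diluted in BM2 (62 mM potassium phosphate pH 7, 2 mM MgSO4, 10 μM FeSO4, 0.4% glucose). Strain fliC::luxCDABE grown in LB to OD600 0.4, diluted 4:100 into BM2, mixed 1:1 with peptide (128 to 2 μM). Shaken 50 rpm, 4 h, 37 °C. Activity scored as luminescence reduction versus untreated cells.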

Row | Compound | hemolysis at 1 h, 100 µM [1] [%] | fold change (FC) (Pseudomonas aeruginosa [2]) | MIC (Escherichia coli [3]) [µM] | MIC (Escherichia coli [4]) [µM] | MIC (Escherichia coli [5]) [µM] | MIC (Enterobacter cloacae) [µM] | Activity (Pseudomonas aeruginosa [6]) | IC50 (HT-29) [µM] | IC50 (PC-3) [µM] | IC50 (HUVEC) [µM] | MIC (Pseudomonas aeruginosa [8]) [µM] | MIC (Acinetobacter baumannii) [µM] | MIC (Pseudomonas aeruginosa [9]) [µM] | MIC (Klebsiella pneumoniae [10]) [µM] | Activity (Pseudomonas aeruginosa [11]) | MIC (Staphylococcus aureus [12]) [µM] | MIC (Staphylococcus aureus [13]) [µM] | MIC (Klebsiella pneumoniae [14]) [µM] | MIC (Staphylococcus aureus [15]) [µM] | MIC (Pseudomonas aeruginosa [16]) [µM] | further results
1 | CC[C@H](C)[C@H](N)C(=O)N[C@@H](CC(N)=O)C(=O)N[C@@H](CC(C)C)C(=O)N[C@@H](CCCCN)C(=O)N[C@@H](C)C(=O)N[C@@H](CC(C)C)C(=O)N[C@@H](C)C(=O)N[C@@H](C)C(=O)N[C@@H](CC(C)C)C(=O)N[C@@H](C)C(=O)N[C@@H](CCCCN)C(=O)N[C@@H](CCCCN)C(=O)N[C@H](C(=O)N[C@@H](CC(C)C)C(=O)O)[C@@H](C)CC | 45 | 100 | > 32 | 2 (≈ 2.96 µg/mL) | 32 (≈ 47.4 µg/mL) | > 32 | Tde | 25 | 12.5 | 50 | 8 (≈ 11.8 µg/mL) | > 32 | 8 (≈ 11.8 µg/mL) | > 32 | inactive | 8 (≈ 11.8 µg/mL) | > 32 | > 32 | > 32 |  | Activity (Pseudomonas aeruginosa [7]): Active; IC50 (3T3-L1): 12.5 µM; IC50 (MCF7): 25 µM
2 | CC[C@H](C)[C@H](N)C(=O)N[C@@H](CCCCN)C(=O)N[C@@H](CC(C)C)C(=O)N[C@@H](CC(C)C)C(=O)N[C@@H](C)C(=O)N[C@@H](CCCNC(=N)N)C(=O)N[C@H](C(=O)N[C@@H](C)C(=O)N[C@@H](CC(C)C)C(=O)N[C@@H](CCCCN)C(=O)N[C@H](C(=O)N[C@@H](CCCCN)C(=O)N[C@H](C(=O)N[C@@H](CC(C)C)C(=O)O)[C@@H](C)CC)[C@@H](C)CC)[C@@H](C)CC (H-IKLLARIALKIKIL-OH) |  |  |  |  |  |  |  |  |  |  |  |  |  |  |  |  |  |  |  | 30 (≈ 48.2 µg/mL) | 
3 | CC[C@H](C)[C@H](N)C(=O)N[C@@H](CC(N)=O)C(=O)N[C@@H](CCCCN)C(=O)N[C@H](C(=O)N[C@@H](C)C(=O)N[C@@H](CC(C)C)C(=O)N[C@@H](CCCNC(=N)N)C(=O)N[C@H](C(=O)N[C@@H](CC(C)C)C(=O)N[C@@H](C)C(=O)N[C@@H](CCCCN)C(=O)N[C@H](C(=O)N[C@H](C(=O)N[C@@H](CC(C)C)C(=O)O)[C@@H](C)CC)[C@@H](C)CC)[C@@H](C)CC)[C@@H](C)CC (H-INKIALRILAKIIL-OH) |  |  |  |  |  |  |  |  |  |  |  |  |  |  |  |  |  |  |  | 30 (≈ 47.8 µg/mL) | 
4 | CC[C@H](C)[C@H](N)C(=O)N[C@@H](CC(N)=O)C(=O)N[C@@H](CC(C)C)C(=O)N[C@@H](CCCCN)C(=O)N[C@@H](CCCCN)C(=O)N[C@@H](CC(C)C)C(=O)N[C@@H](C)C(=O)N[C@@H](C)C(=O)N[C@@H](CCCNC(=N)N)C(=O)N[C@H](C(=O)N[C@@H](CCCCN)C(=O)N[C@@H](CCCCN)C(=O)N[C@@H](CCCCN)C(=O)N[C@H](C(=O)O)[C@@H](C)CC)[C@@H](C)CC (H-INLKKLAARIKKKI-OH) | 8 | 100 | 8 (≈ 13.1 µg/mL) | 2 (≈ 3.27 µg/mL) | 4 (≈ 6.55 µg/mL) | > 32 | Tde | > 100 | > 100 | > 100 | 4 (≈ 6.55 µg/mL) | > 32 | 4 (≈ 6.55 µg/mL) | > 32 | Active | 4 (≈ 6.55 µg/mL) | 8 (≈ 13.1 µg/mL) | > 32 | 8 (≈ 13.1 µg/mL) | 4 (≈ 6.55 µg/mL) | Activity (Pseudomonas aeruginosa [7]): Active; IC50 (3T3-L1): > 100 µM; IC50 (MCF7): > 100 µM
5 | CC[C@H](C)[C@H](NC(=O)[C@H](CCCCN)NC(=O)[C@H](CCCCN)NC(=O)[C@@H](NC(=O)[C@H](CCCCN)NC(=O)[C@H](C)NC(=O)[C@H](C)NC(=O)[C@H](CC(C)C)NC(=O)[C@H](CCCNC(=N)N)NC(=O)[C@H](CCCCN)NC(=O)[C@H](CC(C)C)NC(=O)[C@@H](NC(=O)[C@@H](N)CCCCN)[C@@H](C)CC)[C@@H](C)CC)C(=O)N[C@@H](CC(C)C)C(=O)O (H-KILKRLAAKIKKIL-OH) | 3 | 100 | 8 (≈ 13.1 µg/mL) | 2 (≈ 3.27 µg/mL) | 4 (≈ 6.54 µg/mL) | > 32 | Tde | > 100 | > 100 | > 100 | 4 (≈ 6.54 µg/mL) | > 32 | 4 (≈ 6.54 µg/mL) | 8 (≈ 13.1 µg/mL) | Active | 4 (≈ 6.54 µg/mL) | > 32 | > 32 | > 32 | 4 (≈ 6.54 µg/mL) | fold change (FC) (Pseudomonas aeruginosa [7]): 1000; IC50 (3T3-L1): > 100 µM; IC50 (MCF7): > 100 µM
6 | CC[C@H](C)[C@H](NC(=O)[C@H](CCCCN)NC(=O)[C@H](C)NC(=O)[C@H](C)NC(=O)[C@H](CC(C)C)NC(=O)[C@H](CCCNC(=N)N)NC(=O)[C@H](CC(C)C)NC(=O)[C@H](C)NC(=O)[C@H](CC(C)C)NC(=O)[C@H](CCCCN)NC(=O)[C@H](CC(C)C)NC(=O)[C@H](CCCCN)NC(=O)[C@H](CCCCN)NC(=O)[C@H](CCSC)NC(=O)[C@@H]1CCCN1)C(=O)N[C@@H](C)C(=O)N1CCC[C@H]1C(=O)N[C@H](C(=O)N[C@@H](Cc1c[nH]c2ccccc12)C(=O)O)C(C)C (H-PMKKLKLALRLAAKIAPVW-OH) |  | 100 |  |  |  |  |  |  |  |  |  |  |  |  |  |  |  |  |  |  | 
